ChEMBL document CHEMBL1149559, “Synthesis and evaluation of amphiphilic cationic quinine-derived for antibacterial activity against methicillin-resistant Staphylococcus aureus” (Bioorg Med Chem Lett, 2007)
≈ marks a conversion by molar mass, not a printed value. Calls of active or inactive are those of the source. The calls are words filed in the database; no cut-off is given here.

Experiments:
[1] = Toxicity in human erythrocytes assessed as hemolytic activity at 250 ug/ml after 1 hr; format: cell-based, Erythrocyte; conditions: read-out: Activity
Outline: (§1)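 Human heparinised erythrocytes, PBS-washed, were used at about 1.0 × 10^9 cells/mL and mixed 1:1 with compound (1-2000 µg/mL) for 1 h at 37 °C. After centrifugation, supernatant OD540 was read. PBS set 0% lysis and 0.1% Triton X-100 set 100% lysis. Triplicates, confirmed in three independent experiments.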

Micrococcus luteus = experiment: Antibacterial activity against Micrococcus luteus CMCC(B)28001 by broth microdilution method; format: functional
Outline: (§2)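 MIC and MBC by broth microdilution following NCCLS recommendations; values given in µg/mL.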

Staphylococcus aureus [2] = experiment: Antibacterial activity against methicillin-susceptible Staphylococcus aureus ATCC 25923 by broth microdilution method; format: functional; outline: as §2
Pseudomonas aeruginosa = experiment: Antibacterial activity against Pseudomonas aeruginosa ATCC 27853 by broth microdilution method; format: functional; outline: as §2
Staphylococcus aureus [3] = experiment: Antibacterial activity against methicillin-resistant Staphylococcus aureus CMAH 0504 by broth microdilution method; format: functional; outline: as §2
Staphylococcus aureus [4] = experiment: Antibacterial activity against Staphylococcus aureus by disk diffusion method; format: functional
Bacillus subtilis = experiment: Antibacterial activity against Bacillus subtilis ATCC 6633 by broth microdilution method; format: functional; outline: as §2
Staphylococcus aureus [5] = experiment: Antibacterial activity against methicillin-resistant Staphylococcus aureus CMAH 0430 by broth microdilution method; format: functional; outline: as §2
Staphylococcus aureus [6] = experiment: Antibacterial activity against methicillin-resistant Staphylococcus aureus CMAH 0504 at 30 ug/ml by disk diffusion method; format: functional; conditions: read-out: IZ
Staphylococcus aureus [7] = experiment: Antibacterial activity against methicillin-resistant Staphylococcus aureus CMAH 0430 by disk diffusion method; format: functional
Staphylococcus aureus [8] = experiment: Antibacterial activity against methicillin-resistant Staphylococcus aureus CMAH 0515 by broth microdilution method; format: functional; outline: as §2
Staphylococcus aureus [9] = experiment: Antibacterial activity against methicillin-susceptible Staphylococcus aureus ATCC 25923 at 15 ug/ml after 40 mins; format: functional, organism-based
Outline: (§3)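 Time-kill assay. Mid-log cultures were diluted in Mueller–Hinton broth to a final inoculum of 3-5 × 10^5 cells/mL and incubated at 30 °C with 5, 10, 15 µg/mL (S. aureus ATCC 25923) or 2.5, 5, 10 µg/mL (MRSA CMAH 0504), alongside a drug-free growth control. Samples were washed, plated on MH agar and incubated 24 h at 30 °C for colony counts. Three independent experiments, each in triplicate.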

[10] = Toxicity in human erythrocytes assessed as hemolytic activity at 500 ug/ml after 1 hr; format: cell-based, Erythrocyte; conditions: read-out: Activity; outline: as §1
Staphylococcus aureus [11] = experiment: Antibacterial activity against methicillin-resistant Staphylococcus aureus CMAH 0515 by disk diffusion method; format: functional
[12] = Toxicity in human erythrocytes assessed as hemolytic activity at 2000 ug/ml after 1 hr; format: cell-based, Erythrocyte; conditions: read-out: Activity; outline: as §1
[13] = Toxicity in human erythrocytes assessed as hemolytic activity at 1000 ug/ml after 1 hr; format: cell-based, Erythrocyte; conditions: read-out: Activity; outline: as §1
Escherichia coli = experiment: Antibacterial activity against Escherichia coli ATCC 25922 by broth microdilution method; format: functional; outline: as §2
Staphylococcus aureus [14] = experiment: Antibacterial activity against methicillin-resistant Staphylococcus aureus CMAH 0504 at 10 ug/ml after 20 to 30 mins; format: functional, organism-based; outline: as §3

SMILES | hemolysis at 1 h, 250 ug/ml [1] | MBC (Micrococcus luteus) | MIC (Micrococcus luteus) | MBC (Staphylococcus aureus [2]) | MIC (Staphylococcus aureus [2]) | MBC (Staphylococcus aureus [3]) | MIC (Staphylococcus aureus [3]) | inhibition zone (IZ) (Staphylococcus aureus [4]) | MBC (Bacillus subtilis) | MIC (Bacillus subtilis) | MBC (Staphylococcus aureus [5]) | MIC (Staphylococcus aureus [5]) | zone of inhibition at 30 µg/mL (Staphylococcus aureus [6]) | inhibition zone (IZ) (Staphylococcus aureus [7]) | MBC (Staphylococcus aureus [8]) | MIC (Staphylococcus aureus [8]) | hemolysis at 1 h, 500 ug/ml [10] | inhibition zone (IZ) (Staphylococcus aureus [11]) | hemolysis at 1 h, 2000 ug/ml [12] | hemolysis at 1 h, 1000 ug/ml [13] | also measured
C=CC1C[N+]2(CC(=O)c3cccc4ccccc34)CCC1CC2[C@H](O)c1ccnc2ccc(OC)cc12.[Br-] (stereo partly specified) | 0% | 3.13 µg/mL | 3.13 µg/mL | 3.13 µg/mL | 1.56 µg/mL | 1.56 µg/mL | 0.78 µg/mL | 26 mm | 6.25 µg/mL | 3.13 µg/mL | 1.56 µg/mL | 0.39 µg/mL | 23 mm | 26 mm | 1.56 µg/mL | 0.39 µg/mL | 9% | 25 mm | 55% | 17% | MIC (Pseudomonas aeruginosa): 100 µg/mL; Activity (Staphylococcus aureus [9]): inactive; MBC (Escherichia coli): 100 µg/mL; MIC (Escherichia coli): 50 µg/mL; Activity (Staphylococcus aureus [14]): Active
Cc1nnc(SCC2=C(C(=O)O)N3C(=O)[C@@H](NC(=O)Cn4cnnn4)[C@H]3SC2)s1 [CEFAZOLIN] | – | – | – | – | – | – | – | 30 mm | – | – | – | – | – | 2 mm | – | – | – | – | – | – | –
CN[C@H](CC(C)C)C(=O)N[C@H]1C(=O)N[C@@H](CC(N)=O)C(=O)N[C@H]2C(=O)N[C@H]3C(=O)N[C@H](C(=O)N[C@H](C(=O)O)c4cc(O)cc(O)c4-c4cc3ccc4O)[C@H](O)c3ccc(c(Cl)c3)Oc3cc2cc(c3O[C@@H]2O[C@H](CO)[C@@H](O)[C@H](O)[C@H]2O[C@H]2C[C@](C)(N)[C@H](O)[C@H](C)O2)Oc2ccc(cc2Cl)[C@H]1O [VANCOMYCIN] | – | – | – | – | – | – | – | 23 mm | – | – | – | – | 22 mm | 24 mm | – | – | – | 24 mm | – | – | –
C[C@H]1COc2c(N3CCN(C)CC3)c(F)cc3c(=O)c(C(=O)O)cn1c23.C[C@H]1COc2c(N3CCN(C)CC3)c(F)cc3c(=O)c(C(=O)O)cn1c23.O [LEVOFLOXACIN] | – | – | – | – | – | – | – | 32 mm | – | – | – | – | – | – | – | – | – | – | – | – | –
O=C(N[C@H](CO)[C@H](O)c1ccc([N+](=O)[O-])cc1)C(Cl)Cl [CHLORAMPHENICOL] | – | – | – | – | – | – | – | 32 mm | – | – | – | – | 26 mm | 27 mm | – | – | – | 27 mm | – | – | –
C=CC1C[N+]2(CC(=O)c3ccc(Br)cc3)CCC1CC2[C@H](O)c1ccnc2ccc(OC)cc12.[Br-] (stereo partly specified) | 0% | 6.25 µg/mL | 6.25 µg/mL | 6.25 µg/mL | 3.13 µg/mL | 12.5 µg/mL | 6.25 µg/mL | 24 mm | 6.25 µg/mL | 3.13 µg/mL | 6.25 µg/mL | 3.13 µg/mL | 22 mm | 23 mm | 6.25 µg/mL | 3.13 µg/mL | 0% | 22 mm | 25% | 7% | MIC (Pseudomonas aeruginosa): 100 µg/mL; MIC (Escherichia coli): 100 µg/mL
CC1(C)S[C@@H]2[C@H](NC(=O)[C@H](N)c3ccccc3)C(=O)N2[C@H]1C(=O)O [AMPICILLIN] | – | 0.78 µg/mL (≈ 2.23 µM) | 0.39 µg/mL (≈ 1.12 µM) | 0.78 µg/mL (≈ 2.23 µM) | 0.39 µg/mL (≈ 1.12 µM) | – | – | 34 mm | 0.39 µg/mL (≈ 1.12 µM) | 0.39 µg/mL (≈ 1.12 µM) | – | – | – | – | – | – | – | – | – | – | MBC (Escherichia coli): 100 µg/mL (≈ 286 µM); MIC (Escherichia coli): 50 µg/mL (≈ 143 µM)
C=CC1C[N+]2(CC(=O)c3ccc(Cl)cc3)CCC1CC2[C@H](O)c1ccnc2ccc(OC)cc12 (stereo partly specified) | – | – | – | – | – | – | – | – | – | – | – | – | – | – | – | – | – | – | – | – | Activity (Staphylococcus aureus [2]): inactive; Activity (Staphylococcus aureus [3]): inactive; Activity (Staphylococcus aureus [5]): inactive; Activity (Staphylococcus aureus [8]): inactive
C=C[C@H]1CN2CC[C@H]1C[C@H]2[C@H](O)c1ccnc2ccc(OC)cc12 | – | – | – | – | – | – | – | – | – | – | – | – | – | – | – | – | – | – | – | – | Activity (Staphylococcus aureus [2]): inactive; Activity (Staphylococcus aureus [3]): inactive; Activity (Staphylococcus aureus [5]): inactive; Activity (Staphylococcus aureus [8]): inactive
C=CC1C[N+]2(CC(=O)c3ccccc3)CCC1CC2[C@H](O)c1ccnc2ccc(OC)cc12.[Br-] (stereo partly specified) | 0% | 12.5 µg/mL | 6.3 µg/mL | 25 µg/mL | 12.5 µg/mL | 25 µg/mL | 12.5 µg/mL | – | 25 µg/mL | 25 µg/mL | 25 µg/mL | 12.5 µg/mL | – | – | 25 µg/mL | 12.5 µg/mL | 0% | – | 5% | 0% | –
C=CC1C[N+]2(CC(=O)c3ccc(OC)cc3)CCC1CC2[C@H](O)c1ccnc2ccc(OC)cc12.[Br-] (stereo partly specified) | 0% | 12.5 µg/mL | 12.5 µg/mL | 12.5 µg/mL | 12.5 µg/mL | 50 µg/mL | 25 µg/mL | – | 25 µg/mL | 12.5 µg/mL | 50 µg/mL | 25 µg/mL | – | – | 50 µg/mL | 25 µg/mL | 0% | – | 0% | 0% | –
CCC(=O)O[C@@H]1CC(=O)O[C@H](C)C/C=C/C=C/[C@H](O)[C@H](C)C[C@H](CC=O)[C@H](O[C@@H]2O[C@H](C)[C@@H](O[C@H]3C[C@@](C)(O)[C@@H](OC(=O)CC)[C@H](C)O3)[C@H](N(C)C)[C@H]2O)[C@H]1OC [MIDECAMYCIN] | – | – | – | – | – | – | – | 27 mm | – | – | – | – | – | – | – | – | – | – | – | – | –
C=CC1C[N+]2(CC(=O)c3ccc([N+](=O)[O-])cc3)CCC1CC2[C@H](O)c1ccnc2ccc(OC)cc12.[Br-] (stereo partly specified) | 0% | 50 µg/mL | 25 µg/mL | 50 µg/mL | 25 µg/mL | 50 µg/mL | 50 µg/mL | – | 50 µg/mL | 25 µg/mL | 50 µg/mL | 50 µg/mL | – | – | 50 µg/mL | 50 µg/mL | 0% | – | 0% | 0% | –
C=C[C@H]1C[N@@]2CC[C@H]1C[C@H]2[C@H](O)c1ccnc2ccc(OC)cc12 [QUININE] | 0% | – | – | – | – | – | – | – | – | – | – | – | – | – | – | – | 0% | – | 0% | 0% | –
NC[C@H]1O[C@H](O[C@H]2[C@H](O)[C@@H](O[C@H]3O[C@H](CO)[C@@H](O)[C@H](N)[C@H]3O)[C@H](N)C[C@@H]2N)[C@H](O)[C@@H](O)[C@@H]1O [KANAMYCIN] | – | 0.39 µg/mL (≈ 0.805 µM) | 0.39 µg/mL (≈ 0.805 µM) | 0.78 µg/mL (≈ 1.61 µM) | 0.39 µg/mL (≈ 0.805 µM) | – | – | 28 mm | 6.25 µg/mL (≈ 12.9 µM) | 6.25 µg/mL (≈ 12.9 µM) | – | – | – | – | – | – | – | – | – | – | MBC (Escherichia coli): 0.39 µg/mL (≈ 0.805 µM); MIC (Escherichia coli): 0.39 µg/mL (≈ 0.805 µM)
CN(C)[C@@H]1C(O)=C(C(N)=O)C(=O)[C@@]2(O)C(O)=C3C(=O)c4c(O)cccc4[C@@](C)(O)[C@H]3C[C@@H]12 [TETRACYCLINE] | – | – | – | – | – | – | – | 14 mm | – | – | – | – | 17 mm | 15 mm | – | – | – | 17 mm | – | – | –
